High-throughput results deposited in PubChem by several laboratories.
Only some compounds are listed: those with a hit (about 2.9% of all), similar ones and a draw of the others.
B2AR ag: beta2AR agonists driving receptor internalization, primary screen, cell-based, FAP fluorogen, flow cytometry. Beta-2 adrenergic receptor (Homo sapiens), P07550. Am2.2-beta2AR cells. response, % (concentration not given with the values). 340,000 compounds, 0.43% hits;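 active means response above a set limit, near 3 SD of response in nonfluorescent compounds, cut at about 42% in these data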
MEKK3 PB1 HTS: modulators of MEKK3-MEK5 PB1 binding, primary screen, biochemical, wildtype MEKK3, multiplex bead flow cytometry, Alexa488-MEK5; Mitogen-activated protein kinase kinase kinase 3 (Homo sapiens), Q99759; bead-based flow cytometry, Alexa488-MEK5 binding to MEKK3; actives lie on both sides; 0 = blocked by unlabeled MEK5, 100 = vehicle; binding response (% of control), % at 10 µM; 290,000 compounds, 1.4% hits;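 active means binding response more than 3 SD above or below the average of its plate-row segment, actives on both sides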;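 further: Alexa488 bead fluorescence after subtracting the streptavidin-only scavenger bead signal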
Target sequence (Q99759 whole entry, looked up): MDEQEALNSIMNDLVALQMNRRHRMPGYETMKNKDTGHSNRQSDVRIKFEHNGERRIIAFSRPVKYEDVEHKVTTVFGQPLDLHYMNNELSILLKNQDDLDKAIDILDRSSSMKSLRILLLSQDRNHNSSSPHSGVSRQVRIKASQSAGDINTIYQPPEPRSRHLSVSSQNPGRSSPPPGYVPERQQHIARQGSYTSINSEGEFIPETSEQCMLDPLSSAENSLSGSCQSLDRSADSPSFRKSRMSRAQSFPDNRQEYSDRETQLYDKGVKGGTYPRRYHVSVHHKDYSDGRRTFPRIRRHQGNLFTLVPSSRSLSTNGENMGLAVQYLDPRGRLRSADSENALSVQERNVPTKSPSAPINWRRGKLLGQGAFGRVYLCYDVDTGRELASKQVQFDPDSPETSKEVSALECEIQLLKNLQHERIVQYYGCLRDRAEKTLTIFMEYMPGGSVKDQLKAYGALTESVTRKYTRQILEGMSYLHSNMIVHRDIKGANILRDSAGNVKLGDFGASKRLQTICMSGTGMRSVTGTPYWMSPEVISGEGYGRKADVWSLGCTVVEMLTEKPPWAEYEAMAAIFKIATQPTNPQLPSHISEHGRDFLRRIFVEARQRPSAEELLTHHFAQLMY
ATG4B inhibitor: ATG4B protease inhibitors, primary screen, biochemical, fluorescence, uHTS | Cysteine protease ATG4B (Homo sapiens), Q9Y4P1 | ATG4B cleavage of LC3-PLA2, NBD-HPC fluorescence, 1 h | inhibition, % at 8.33 µM | 340,000 compounds, 0.51% hits; in the data active means inhibition above about 40%
MEKK2 WT-MEK5: modulators of MEK5 binding to wildtype MEKK2, primary screen, biochemical, multiplex bead flow cytometry, Alexa488-MEK5. Mitogen-activated protein kinase kinase kinase 2 (Homo sapiens), Q9Y2U5. Alexa488-MEK5 binding to MEKK2 WT; actives lie on both sides. binding response (% of control), % at 10 µM. 290,000 compounds, 1.1% hits. AID 1531, 2009; in the data active means binding response below about 67% or above about 130%
MEKK2 mut-MEK5: MEK5 binding signal on mutant MEKK2 PB1, primary screen, biochemical, multiplex bead flow cytometry, Alexa488-MEK5. Alexa488-MEK5 binding to MEKK2 mutant. percent response, % at 10 µM. 290,000 compounds, 0.35% hits. AID 1530, 2009; in the data active means percent response above about 24%, passing the limit was not always enough
Dynein transport: inhibitors of GR-EGFP nuclear translocation, primary screen, dynein cargo transport inhibitor project, imaging, high-content, 3617.4 mouse cells. test concentration mostly 20 µM; stimulated with dexamethasone, 1 µM; hits give low values. z-score, hits read low. 220,000 compounds, 0.47% hits. AID 1381, 2008;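 active means plate z-score of nuclear minus cytoplasmic receptor signal below a set negative limit, without overly bright fluorescence or cell loss, cut at about -3.5 in these data, passing the limit was not always enough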;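 further: z-score of nuclear minus cytoplasmic ring GR-EGFP intensity difference per well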
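Also added: dexamethasone, 1.0 µM final. Medium: tet-free, stripped-serum medium. Detection: fixed, Hoechst-stained cells imaged at 10x for EGFP. Read-out: nuclear-to-cytoplasmic GR-EGFP distribution per well. Times: induction 48 h, compound 1 h, agonist 30 min.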
MEKK2wt confirm: modulators of MEK5 binding to wildtype MEKK2, confirmation, biochemical, single concentration, multiplex bead flow cytometry. 5,900 compounds, 2.4% hits. AID 1892, 2009. binding response (% of control), % at 10 µM. shares compounds with MEKK3 PB1 HTS. Alexa488-MEK5 binding to MEKK2 WT; actives lie on both sides; in the data active means binding response below about 16% or above about 210%; inactive means in between
MEKK2mut-MEK5: mutant MEKK2 PB1-MEK5 binding signal retest – biochemical, single concentration, multiplex bead flow cytometry, confirmation; AID 1893, 2009; shares compounds with MEKK3 PB1 HTS; 5,900 compounds, 2% hits; percent response, % at 10 µM; Alexa488-MEK5 binding to MEKK2 mutant; in the data active means percent response mostly above about 71%, no sharp cut-off; inactive means mostly below about 38%;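 further: higher means compound restores mutant binding toward wildtype level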
MEKK3 confirm: MEKK3 wild-type PB1 binding to MEK5, inhibitors, confirmation, biochemical, bead multiplex flow cytometry, single concentration, wildtype | shares compounds with MEKK3 PB1 HTS | Alexa488-MEK5 binding to MEKK3; hits give low values | binding response (% of control), % at 10 µM | 5,900 compounds, 1.8% hits | AID 1894, 2009;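 active means binding response below 72% of control, or above a set upper limit, though filed actives all read lower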
Each line names hits and unclear results; the compound was inactive in the other large screens (follow-up assays come after a bar, where shown); [ ] = dose if it differs, or a comment.

COCCn1c(SCC(=O)NC2CCCC2)nnc1-c1ccco1	none (no result: Dynein transport)
Cc1cnc(C(=O)Nc2nnc(C)s2)cn1	none
COc1ccccc1C(=O)NC(=S)/C=C1/N(C)c2ccccc2C1(C)C	none
Cc1ccc(CNC(=O)c2ccc3nc4[nH]c5ccccc5c4nc3c2)cc1	MEKK3 PB1 HTS 72[inhibitor] (no result: B2AR ag, ATG4B inhibitor) | MEKK2wt confirm inactive | MEKK2mut-MEK5 inactive | MEKK3 confirm inactive
O=C(C1CC1)N1CCC(C(O)(c2ccccc2)c2ccccc2)CC1	none
CCn1c2c(c(=N)c3c1CCC3)CCCC2	none
CCOC(=O)c1c(NC(=O)c2cccs2)sc2c1CCCC2	MEKK3 PB1 HTS 1.0[inhibitor], MEKK2 WT-MEK5 -1.0[inhibitor] | MEKK2wt confirm inactive | MEKK2mut-MEK5 inactive | MEKK3 confirm inactive
COc1ccc(-n2nc(C(=O)NCC(=O)NCCCN3CCCCCC3)c3ccccc3c2=O)cc1Cl	MEKK2 WT-MEK5 149 | MEKK2wt confirm inactive | MEKK2mut-MEK5 inactive | MEKK3 confirm inactive
CC(C)c1ccc(NC2CCCN(C(=O)CCN3CCCC3=O)C2)cc1 (stereo unspecified)	none (no result: Dynein transport)
O=C(Nc1ccccc1)C(Cl)C(=O)c1ccccc1 (stereo unspecified)	none (no result: Dynein transport)
COc1ccc2nc(C)cc(Nc3ccc(N4CCN(C)CC4)cc3)c2c1	none (no result: Dynein transport)
CN(C)CCNC(=O)c1cc2c(s1)-c1ccccc1OC2	MEKK2 mut-MEK5 24 | MEKK2wt confirm inactive | MEKK2mut-MEK5 inactive | MEKK3 confirm inactive
S=C(NCCCCNC(=S)NCc1ccccc1)NCc1ccccc1	none (no result: Dynein transport)
CCCN(CCC)CCNC(=O)c1cc2c(-c3ccc(Cl)cc3)nn(C)c2s1	MEKK2 WT-MEK5 184, MEKK2 mut-MEK5 42 (no result: Dynein transport) | MEKK2wt confirm inactive | MEKK2mut-MEK5 92 | MEKK3 confirm inactive
O=C1OC(c2ccccc2)=C/C1=C\N1CCOCC1	MEKK3 PB1 HTS 2.0[inhibitor], MEKK2 WT-MEK5 2.0[inhibitor] | MEKK2wt confirm inactive | MEKK2mut-MEK5 inactive | MEKK3 confirm inactive
COC(=O)c1cc(NC(=O)c2ccc(F)cc2)cc(C(=O)OC)c1	MEKK2 mut-MEK5 103.0 (no result: MEKK2 WT-MEK5) | MEKK2wt confirm inactive | MEKK2mut-MEK5 inactive | MEKK3 confirm inactive
O=P(Cc1ccccc1)(c1ccccc1)c1ccccc1	none
O=C(Cn1c(C(F)(F)F)nc2ccccc21)OCC(=O)c1c[nH]c2ccccc12	MEKK2 WT-MEK5 63[inhibitor] | MEKK2wt confirm inactive | MEKK2mut-MEK5 inactive | MEKK3 confirm inactive
CN(C)CCCN(C(=O)C1COc2ccccc2O1)c1nc2ccc(F)cc2s1 (stereo unspecified)	none
O=C(N/N=C/c1c[nH]c2ccccc12)c1cc(-c2ccc3ccccc3c2)n[nH]1	MEKK2 WT-MEK5 138 | MEKK2wt confirm inactive | MEKK2mut-MEK5 inactive | MEKK3 confirm inactive
COc1cc(NC(=O)C2CCCO2)c(OC)cc1Cl (stereo unspecified)	MEKK3 PB1 HTS 82.0[inhibitor] | MEKK2wt confirm inactive | MEKK2mut-MEK5 inactive | MEKK3 confirm inactive
COc1ccc(O)c(CN2CCN(CCCc3ccccc3)C(CCO)C2)c1 (stereo unspecified)	none (no result: Dynein transport)
CCCCCCCCCCCCCCCCn1cc[n+](CC(C)=O)c1	MEKK2 WT-MEK5 220, MEKK2 mut-MEK5 89 | MEKK2wt confirm inactive | MEKK2mut-MEK5 inactive | MEKK3 confirm inactive
CC1=CC2=NC(=O)/C(=C\c3cccn3CCOc3ccccc3)C(=N)N2O1	MEKK3 PB1 HTS 132 | MEKK2wt confirm inactive | MEKK2mut-MEK5 inactive | MEKK3 confirm inactive
COc1ccc2c(c1)CCc1cn3nc(C)cc3nc1-2	MEKK3 PB1 HTS 8.0[inhibitor] | MEKK2wt confirm inactive | MEKK2mut-MEK5 inactive | MEKK3 confirm inactive
CCc1ccccc1Nc1cc(C(=O)NCc2ccccn2)c2ccccc2n1	MEKK3 PB1 HTS 131 | MEKK2wt confirm inactive | MEKK2mut-MEK5 inactive | MEKK3 confirm inactive
O=C(CCSCCC(=O)NCCN1CCOCC1)NCCN1CCOCC1	MEKK3 PB1 HTS 81.0[inhibitor] | MEKK2wt confirm inactive | MEKK2mut-MEK5 inactive | MEKK3 confirm inactive
O=C(N/N=C/c1cn(Cc2cccc(F)c2)c2ccccc12)c1cc(O)cc(O)c1	MEKK3 PB1 HTS 79[inhibitor], MEKK2 WT-MEK5 65[inhibitor] (no result: Dynein transport) | MEKK2wt confirm inactive | MEKK2mut-MEK5 inactive | MEKK3 confirm inactive
O/C(=C\c1nc2ccccc2[nH]1)c1cccs1	none (no result: Dynein transport)
O=c1[nH]ncc(N/N=C\c2ccncc2)c1Cl	MEKK3 PB1 HTS 136 | MEKK2wt confirm inactive | MEKK2mut-MEK5 inactive | MEKK3 confirm inactive
COc1cccc(/C=C/C(=O)NNC(=O)c2ccco2)c1OC	none (no result: MEKK3 PB1 HTS, MEKK2 WT-MEK5, MEKK2 mut-MEK5, Dynein transport)
N#Cc1cc([N+](=O)[O-])cnc1NCC(O)CO (stereo unspecified)	MEKK3 PB1 HTS 2.0[inhibitor], MEKK2 WT-MEK5 2.0[inhibitor] | MEKK2wt confirm inactive | MEKK2mut-MEK5 inactive | MEKK3 confirm inactive
O=S(=O)(c1ccccc1)N1CCN(Cc2c(O)ccc3ccccc23)CC1	none (no result: MEKK3 PB1 HTS, MEKK2 WT-MEK5, MEKK2 mut-MEK5, Dynein transport)
